Data on six molecules can be found in PMC9734322 (Inflammation Research, 2022).

Assay [1] has as its system initiation or propagation pathway of the coagulation cascade (plasma). Kind of assay: Activated partial thromboplastin time. The format is biochemical, human. The note with it: control 41.3 ± 0.7 s.
For assay [2], the system named is calcium-dependent coagulation cascade factors (plasma). Kind of assay: Plasma recalcification time test. The format is biochemical, human. Conditions: control 196.9 ± 9 s. The method in brief:
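Pooled citrated plasma from healthy donors (100 µL) was incubated with saline or test compound for 10 min at 37 °C. CaCl₂ was added (12.5 mM final) and clotting time recorded in a coagulometer. Mean ± SEM.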

Assay [3] concerns extrinsic pathway and common pathways of the coagulation cascade (plasma). Kind of assay: Prothrombin time test. The format is biochemical, human. The note with it: control 15 ± 2 s.
The test system of another assay is P2X7R. The note with it: ATP concentration required for activation; cited from earlier work.
Another assay has as its system ATP-induced paw edema. Kind of assay: ATP-induced paw edema assay. Format: in vivo, mice (Swiss Webster). Conditions: 10 mM ATP subplantar, phlogistic agent. Summed up:
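Male Swiss Webster mice (~30 g) were given test compound at 100, 500 or 1000 ng/kg i.p. 1 h before ATP (10 mM/paw subplantar, 20 µL), with 0.9% NaCl in the contralateral paw. Diclofenac 10 mg/kg i.p. was the positive control and saline the negative control. Paw volume was read by plethysmometer 60 min after ATP. Three experiments on different days; mean ± SD; one-way ANOVA/Tukey.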

For assay [4], the system named is platelet-rich plasma (PRP). Conditions: 1 µM, ADP 15 µM.
In assay [5] the test system is carrageenan-induced peritonitis. Kind of assay: Carrageenan-induced peritonitis, total and differential leukocyte count. Format: in vivo, mice. The note with it: for % Mononuclear cells / % Neutrophils: mean ± SD. The method in brief:
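Mice were pretreated i.p. (100 µL) with test compound or dexamethasone 10 mg/kg, then given carrageenan 10 mg/kg i.p. 1 h later; PBS pH 7.4 served as negative control. Peritoneal fluid was collected 3 h after first administration. Total leukocytes were counted in a Neubauer chamber. Slides were methanol-fixed 5 min and Giemsa-stained 15–20 min; 100 cells were counted per slide. Three experiments on different days; mean ± SD; ANOVA/Tukey.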

Where [6] appears, read: pretreatment, then carrageenan 10 mg/kg 1 h later.
[7] abbreviates: substance alone, 10 mg/kg as printed, differential count of 100 cells.

Regarding `O=C1CN=C(c2cccc(Br)c2)c2oc3ccccc3c2N1` [5-BDBD], the “clotting time in the aPTT test” value in assay [1] (1 µM) is recorded as 41.9 ± 0.6 s; in assay [1] (10 µM), 42.5 ± 0.8 s. Moreover, the results for the “plasma recalcification clotting time” value in assay [2] (1 µM) and in assay [2] (10 µM) were 204.6 ± 9 s and 195 ± 7 s, respectively. Further, the prothrombin time stood at 15.4 ± 0.7 s in assay [3] (1 µM) and 15.7 ± 0.5 s in assay [3] (10 µM).
As for `Nc1ncnc2c1ncn2[C@@H]1O[C@H](COP(=O)(O)OP(=O)(O)OP(=O)(O)O)[C@@H](O)[C@H]1O` [ATP], the EC50 with P2X7R is ≥ 100 µM. For the same molecule, the “increase in paw edema compared to the saline group” value with ATP-induced paw edema is listed as 30%.
As to `COc1cc(S(=O)(=O)O)cc2cc(S(=O)(=O)O)c(NC(=O)c3ccc(C)c(NC(=O)c4cccc(NC(=O)Nc5cccc(C(=O)Nc6cc(C(=O)Nc7cc8c(OC)cc(S(=O)(=O)O)cc8cc7S(=O)(=O)O)ccc6C)c5)c4)c3)cc12` [NF770], the “clotting time in the aPTT test” value is listed as 40.9 ± 1 s in assay [1] (1 µM) and 42.2 ± 1 s in assay [1] (10 µM). Also, the “plasma recalcification clotting time” value in assay [2] (1 µM) was determined as 200.4 ± 12 s; in assay [2] (10 µM) it was 198 ± 8 s. Besides, the results for the prothrombin time in assay [3] (1 µM) and in assay [3] (10 µM) were 15.5 ± 1 s and 15.7 ± 1 s, respectively.
In the case of `COC(=O)[C@H](c1ccccc1Cl)N1CCc2sccc2C1` [clopidogrel], in assay [4], the ADP-induced platelet aggregation entry is on record as “inhibited ADP-induced platelet aggregation”.
Take `C[C@@H]1C[C@H]2[C@@H]3CCC4=CC(=O)C=C[C@]4(C)[C@@]3(F)[C@@H](O)C[C@]2(C)[C@@]1(O)C(=O)CO` [dexamethasone]: the “carrageenan-induced increase in white blood cells” value in assay [5] (dexamethasone 10 mg/kg i.p. pretreatment) was “reversed”. In assay [5] (setting [6]), the “% Mononuclear cells” value is 72 ± 9ª % and the “% Neutrophils” value is 27 ± 9ª^,g %. In assay [5] (setting [7]), the “% Mononuclear cells” value is reported as 90 ± 6ª % and the “% Neutrophils” value is 9 ± 7ª %.
For the molecule carrageenan, in assay [5] (setting [7]), the “% Mononuclear cells” value is on record as 28 ± 8% and the “% Neutrophils” value is recorded as 67 ± 10%.

The EC50 is the concentration that produces a half-maximal response.
